Assay results reported in article PMC10998571 (Proceedings of the National Academy of Sciences of the …, 2024).
No end group written: not given here.

Tests used:
TNFR1 [1] = target: T1, TNFR1 (Homo sapiens, UniProt P19438); details: 37 (ZAF); ref 55 (Pep4-19); cited from earlier work
T1 sequence (P19438 30-242) 1: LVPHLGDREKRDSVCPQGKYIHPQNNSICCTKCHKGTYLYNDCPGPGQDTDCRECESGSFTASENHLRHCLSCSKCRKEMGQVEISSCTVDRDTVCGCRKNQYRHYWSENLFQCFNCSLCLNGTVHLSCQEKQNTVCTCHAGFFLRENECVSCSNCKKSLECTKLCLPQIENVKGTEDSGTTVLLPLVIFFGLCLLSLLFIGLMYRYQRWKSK
T1 sequence (P19438 30-242) 2: T1 sequence (P19438 30-242) 1

TNFR1 PLAD = test: PLAD FRET biosensor; assay type: cell-based; details: HEK293 cells, 24 h; FKC 50 µM, ZAF 100 µM or co-treatment; N = 4
Method in brief: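 PLAD FRET biosensor made by transient Lipofectamine 3000 transfection of HEK293 cells with donor-only or donor/acceptor FRET pair DNAs. Cells moved to 96-well plates at 15,000 cells/well and treated with PBS (negative control), test compound and/or zafirlukast for 24 h before fluorescence intensity readout.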

TNFR1/TNF = test: Co-IP of TNFR1 and TNF; assay type: binding; details: co-IP with His-tagged TNF beads, overnight 4 °C; FKC 50 µM or etanercept
Method in brief: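 Ni-NTA agarose beads loaded with His-tagged human TNF for 4 h at 4 °C and washed with PBS. […] Samples were analysed by Western blotting, with equal bead-bound TNF and input TNFR1 as pull-down controls.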

[2] = test system: IL-1β induced NF-κB activation in HEK293 cells; test: IL-1β induced NF-κB activation; assay type: cell-based, human; details: IL-1β 50 ng/mL, 18 h, N = 4
Method in brief: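 HEK293 cells co-transfected with an NF-κB-response-element Firefly luciferase reporter (1 μg) and a Renilla reporter (0.1 μg) using Lipofectamine 3000. After 24 h, 15,000 cells/well were incubated with PBS or test compound (5 to 50 µM), with or without IL-1β, for 18 h at 37 °C. Dual-Glo Firefly, then Stop & Glo Renilla, 15 min RT each. Firefly normalised to Renilla and to ligand-treated cells.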

IL-23 receptor = details: without affecting ligand binding; cited from earlier work
NF-κB activation = details: cited from earlier work
[3] = i.p. injection, mice; rhodamine fluorescence of tissue sections
TNFR1 [4] = target: T1, TNFR1; test: TNFR1 FRET biosensor; assay type: cell-based
Method in brief: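 HEK293 cells transiently transfected (Lipofectamine 3000) with TNFR1ΔCD–GFP donor alone or with TNFR1ΔCD–RFP acceptor; donor-only served as the no-FRET control. Cells plated at 15,000 cells/well in 96-well plates and treated with PBS or test compound (5 to 50 µM) for 24 h. FRET read from fluorescence intensity; EC50 derived from the dose–response of FRET change.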

HEK293 cells = test: MTT assay; assay type: cell-based, human; details: FKC 5-50 µM, 24 h, absorbance at 560 nm, N = 4

For `COc1cc(C(=O)NS(=O)(=O)c2ccccc2C)ccc1Cc1cn(C)c2ccc(NC(=O)OC3CCCC3)cc12` [ZAF, zafirlukast], the “extent of inhibition of TNFR1 signaling” value (TNFR1 [1]) is listed as “only exhibited partial inhibition” and the “FRET change of the PLAD biosensor” value (TNFR1 PLAD) is listed as “reduced FRET in the PLAD biosensor”.
In the case of etanercept, the “effect on receptor–ligand interaction” value (TNFR1/TNF) is reported as “disrupting receptor–ligand interaction”.
With “IL-1β: cytokine that binds IL-1 receptor to stimulate NF-κB activation (MedChemExpress, Cat# HY-P7028)” the “NF-κB activation relative to basal level (IL-1β)” value [2] was 10 fold.
For TEEEQQLY [compound 2305], the “inhibition of IL-23 signaling” value (IL-23 receptor) is listed as “noncompetitively inhibit IL-23 signaling”.
For VQRWLIVWRIRK-NH2 [IDR], the “inhibition of NF-κB activation (earlier reports)” value (NF-κB activation) is listed as “inhibit NF-κB activation”.
In the case of “Rho-FKCRRWQWRMKK-NH2 [rhodamine-conjugated FKC]”, the “localization in liver, kidney, and lung” value [3] is reported as “localization of FKC in all tissues”.
With FKCRRWQWRMKK-NH2 [FKC] the EC50 (TNFR1 [4]) was 25 µM and the “toxicity in HEK293 cells” value (HEK293 cells) was “does not have any toxic effect in HEK293 cells”.
